Experimental findings from ChEMBL document CHEMBL1159032, “Renal excretion of stevioside in rats” (J Nat Prod, 1992) are described below.

The nature of data set [1]: Clearance in Wistar rat at 16 mg/kg/hr, iv. Conditions: in vivo. The data set is classed as ADME, organism-based. Also on record: route intravenous. The method in brief: (§1)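 Male Wistar rats (~345 g, fed, water ad lib) under ip sodium pentobarbital (30 mg/kg) on a heated table, tracheostomized. Stevioside (3% in isotonic Ringer's) was given as a priming dose plus sustained iv infusion via jugular vein. There were two 30-min periods, control then stevioside, with 10 rats per dose group. Carotid blood and timed bladder urine were collected.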

In data set [2] the test system is Rattus norvegicus. Description: Effect on renal excretion in Wistar rat assessed as glucose clearance at 4 mg/kg/hr, iv (RVb=0 ml/min/kg). The data set is classed as functional, Kidney. The method in brief:
as §1

Data set [3] deals with Rattus norvegicus. Description: Effect on renal excretion in Wistar rat assessed as glucose clearance at 8 mg/kg/hr, iv (RVb=0 ml/min/kg). The data set is classed as functional, Kidney. The method in brief:
as §1

The test system of data set [4] is Rattus norvegicus. Description: Effect on renal excretion in Wistar rat assessed as glucose clearance at 12 mg/kg/hr, iv (RVb=0 ml/min/kg). The data set is classed as functional, Kidney. The method in brief: as §1
For data set [5], the system named is Rattus norvegicus. Description: Effect on renal excretion in Wistar rat assessed as glucose clearance at 16 mg/kg/hr, iv (RVb=0 ml/min/kg). In kind it is functional, Kidney. The method in brief:
as §1

The subject of data set [6] is Rattus norvegicus. Description: Effect on renal excretion in Wistar rat assessed as fractional sodium excretion at 4 mg/kg/hr, iv (RVb=0.61 %). In kind it is functional, Kidney.
The subject of data set [7] is Rattus norvegicus. Description: Effect on renal excretion in Wistar rat assessed as fractional sodium excretion at 8 mg/kg/hr, iv (RVb=0.58 %). The data set is classed as functional, Kidney.
Data set [8] concerns Rattus norvegicus. Description: Effect on renal excretion in Wistar rat assessed as fractional sodium excretion at 12 mg/kg/hr, iv (RVb=0.70 %). In kind it is functional, Kidney.
In data set [9] the test system is Rattus norvegicus. Description: Effect on renal excretion in Wistar rat assessed as fractional sodium excretion at 16 mg/kg/hr, iv (RVb=0.60 %). In kind it is functional, Kidney.
Data set [10] relates to Rattus norvegicus. Description: Effect on renal excretion in Wistar rat assessed as glomerular filtration rate at 4 mg/kg/hr, iv (RVb=1.41 %). The data set is classed as functional, Kidney. The method in brief:
(§2)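 Anaesthetized (pentobarbital 30 mg/kg ip) male Wistar rats (~345 g), 10 per group, were studied over a 30-min control period then a 30-min stevioside priming-plus-iv infusion period. Ringer's containing 2% PAH and 10% inulin was infused at 0.03 ml/min. Urine flow from timed bladder collection was expressed as percent of GFR, with GFR taken as inulin clearance (anthrone assay).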

In data set [11] the test system is Rattus norvegicus. Description: Effect on renal excretion in Wistar rat assessed as glomerular filtration rate at 8 mg/kg/hr, iv (RVb=1.47 %). The data set is classed as functional, Kidney. The method in brief: as §2
Data set [12] has as its system Rattus norvegicus. Description: Effect on renal excretion in Wistar rat assessed as glomerular filtration rate at 12 mg/kg/hr, iv (RVb=1.87 %). In kind it is functional, Kidney. The method in brief: as §2
Data set [13] has as its system Rattus norvegicus. Description: Effect on renal excretion in Wistar rat assessed as glomerular filtration rate at 4 mg/kg/hr, iv (RVb=1.39 %). In kind it is functional, Kidney. Conditions: in the assay text read “16 mg/kg/hr” for “4 mg/kg/hr”. The method in brief:
as §2

For data set [14], the system named is Rattus norvegicus. Description: Effect on renal excretion in Wistar rat assessed as inulin clearance at 4 mg/kg/hr, iv administered 30 mins after inulin infusion (RVb=6.66 ml/min/kg). In kind it is functional, Kidney.
Data set [15] concerns Rattus norvegicus. Description: Effect on renal excretion in Wistar rat assessed as inulin clearance at 8 mg/kg/hr, iv administered 30 mins after inulin infusion (RVb=6.33 ml/min/kg). The data set is classed as functional, Kidney.
Data set [16] has as its system Rattus norvegicus. Description: Effect on renal excretion in Wistar rat assessed as inulin clearance at 12 mg/kg/hr, iv administered 30 mins after inulin infusion (RVb=5.69 ml/min/kg). In kind it is functional, Kidney.
Data set [17] has as its system Rattus norvegicus. Description: Effect on renal excretion in Wistar rat assessed as inulin clearance at 16 mg/kg/hr, iv administered 30 mins after inulin infusion (RVb=6.29 ml/min/kg). In kind it is functional, Kidney.
Data set [18] has as its system Rattus norvegicus. Description: Effect on renal excretion in Wistar rat assessed as p-aminohippuric acid clearance at 4 mg/kg/hr, iv administered 30 mins after p-aminohippuric acid infusion (RVb=12.88 ml/min/kg). In kind it is functional, Kidney. The method in brief: (§3)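 Pentobarbital-anaesthetized (30 mg/kg ip) male Wistar rats (~345 g), 10 per dose group, received a priming dose then a sustained jugular infusion of Ringer's with 2% PAH and 10% inulin at 0.03 ml/min. Clearance was measured over a 30-min control period, then a 30-min iv stevioside priming-plus-infusion period. PAH in carotid plasma and timed bladder urine was measured colorimetrically.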

Data set [19] concerns Rattus norvegicus. Description: Effect on renal excretion in Wistar rat assessed as p-aminohippuric acid clearance at 8 mg/kg/hr, iv administered 30 mins after p-aminohippuric acid infusion (RVb=15.60 ml/min/kg). The data set is classed as functional, Kidney. The method in brief:
as §3

Data set [20] has as its system Rattus norvegicus. Description: Effect on renal excretion in Wistar rat assessed as p-aminohippuric acid clearance at 12 mg/kg/hr, iv administered 30 mins after p-aminohippuric acid infusion (RVb=15.38 ml/min/kg). The data set is classed as functional, Kidney. The method in brief:
as §3

In data set [21] the test system is Rattus norvegicus. Description: Effect on renal excretion in Wistar rat assessed as p-aminohippuric acid clearance at 16 mg/kg/hr, iv administered 30 mins after p-aminohippuric acid infusion (RVb=16.70 ml/min/kg). The data set is classed as functional, Kidney. The method in brief: as §3
Data set [22] in a line: Clearance in Wistar rat at 4 mg/kg/hr, iv. In kind it is ADME, organism-based. Set-up: route intravenous. Conditions: in vivo. The method in brief: as §1
A short description of data set [23]: Clearance in Wistar rat at 8 mg/kg/hr, iv. Also on record: route intravenous. In kind it is ADME, organism-based. Conditions: in vivo. The method in brief: as §1
Data set [24] in a line: Clearance in Wistar rat at 12 mg/kg/hr, iv. In kind it is ADME, organism-based. Also on record: route intravenous. Conditions: in vivo. The method in brief:
as §1

For `C=C1C[C@@]23CC[C@H]4[C@@](C)(CCC[C@@]4(C)C(=O)O[C@@H]4O[C@H](CO)[C@@H](O)[C@H](O)[C@H]4O)[C@@H]2CC[C@]1(O[C@@H]1O[C@H](CO)[C@@H](O)[C@H](O)[C@H]1O[C@@H]1O[C@H](CO)[C@@H](O)[C@H](O)[C@H]1O)C3` [STEVIOSIDE], the clearance in [1] worked out at 12.5 mL/min/kg; in data set [22], 7.21 mL/min/kg; in data set [23], 9.63 mL/min/kg; in [24], 10.2 mL/min/kg. For the same molecule, the Activity in data set [2] came out at 0 mL/min/kg; in data set [3] it was 1.33 mL/min/kg; in data set [4] it was 1.84 mL/min/kg; in data set [5] it was 2.38 mL/min/kg; in data set [6], 0.79%; in data set [7], 1.12%. In addition, the Activity in data set [8] was determined as 1.53%; in data set [9], 1.55%; in [10], 1.56%; in data set [11], 2.19%; in data set [12], 2.67%; in data set [13], 2.36%. The Activity in data set [14] was determined as 6.02 mL/min/kg; in data set [15], 6.51 mL/min/kg; in data set [16], 5.92 mL/min/kg; in data set [17], 6.3 mL/min/kg; in [18], 12.7 mL/min/kg; in data set [19], 19.2 mL/min/kg. The Activity in data set [20] came out at 28.3 mL/min/kg; in data set [21] it was 33.4 mL/min/kg.
